From PubChem
In the library only some 5.4% were active in any assay of this set; here they are far more common.
SKKanGAS inh: inhibitors of SKKanGAS S. pyogenes growth in kanamycin (SK-promoter or general growth effect); BacTiter-Glo, 6 h; inhibition, % at 7.5 µM; actives 1.3% (n = 300,000);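 active = mean replicate score, as percent of positive control median, at least 50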;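 note: strain carries kanamycin resistance gene driven by streptokinase promoter and grows in 40 µg/ml kanamycin; loss of luminescence reflects streptokinase promoter inhibition or plain growth inhibition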
aSyn 5UTR inh: MLPCN primary screen, SNCA 5' untranslated region | alpha-synuclein 5'UTR reporter, inhibitor activity | inhibition, % (tested at 7.5 µM) | actives 0.82% (n = 300,000) | AID 1813; in the data active = inhibition above about 60%;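 note: H4 neuroglioblastoma cells stably carrying SNCA 5'UTR luciferase fusion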
CSC inhib: blocks cancer stem cells; cancer stem cell-like cells viability, luminescence; inhibition, % at 7.5 µM; actives 1.1% (n = 300,000); in the data active = inhibition above about 75%; tested in HMLE shEcad cells
Mdm2-MdmX inh: human Mdm2/MdmX binding inhibition; O15151+Q00987; SaOS-2 split-luciferase Mdm2/MdmX complementation, luminescence; inhibition, % at 8 µM; actives 3% (n = 330,000);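 active = inhibition of at least 50% at 8 µM in the primary screen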
T cruzi repl: T. cruzi replication inhibition; T. cruzi beta-gal in NIH3T3, luminescence, 90 h; inhibition, % (no concentration beside the values); actives 1.4% (n = 300,000); AID 1885;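 active = mean inhibition across valid replicates above about 55%, limit read from the data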;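 note: signal also drops with host cell toxicity which is not excluded here; higher percent means less beta-gal luminescence so fewer parasites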
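Material: NIH/3T3 host cells with β-galactosidase reporter T. cruzi; Input: 5,000 host fibroblasts per well; Medium: DMEM, 2% fetal bovine serum; Compound: 50 nL DMSO compound solution per well; Schedule: 3 h host attachment, then at least 90 h co-culture; Detection: luminescent β-galactosidase signal after 60 min lysis.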
Mdm2 MdmX conf: confirmation of human Mdm2/MdmX interaction inhibitors | Mdm2-MdmX binding, luminescent assay | actives 55% (n = 10,000) | shares compounds with Mdm2-MdmX inh | AID 489028 | inhibition, % at 8 µM; in the data active = inhibition above about 40%
FLuc counter: counter-screen for Mdm2/MdmX inhibitors: full-length luciferase | actives 77% (n = 6,200) | inhibition, % at 8 µM | shares compounds with Mdm2-MdmX inh | SaOS-2 full-length luciferase counterscreen, luminescence;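 active = mean inhibition at 8 µM reaching about 37%, which flags the compound as non-specific, limit read from the data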;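 note: p53-null SaOS-2 cells with luciferase driven by a doxycycline-inducible promoter; compound on cells about two nights before reading with doxycycline added after day one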
Hits are given with their value; – = inactive; ? = inconclusive; · = no result given.

SMILES | SKKanGAS inh | aSyn 5UTR inh | CSC inhib | Mdm2-MdmX inh | T cruzi repl | Mdm2 MdmX conf | FLuc counter
CC(C)N(C(=O)[C@H]1C[C@H](CC(=O)NCC23CC4CC(CC(C4)C2)C3)C(=O)N2CCc3c([nH]c4cc(CCC(=O)N(C)C)ccc34)[C@]12C)C(C)C | · | · | · | 80.8 | · | 43.4 | 60.1
CC1(C)Oc2ccc3ccc(=O)oc3c2-c2cnoc21 | – | – | – | – | – | · | ·
O=C(c1cccc(S(=O)(=O)N2CCCC2)c1)N1CCN(Cc2ccccc2)CC1 | · | · | · | – | · | · | ·
COC(=O)C1=C(CSc2nc3ccccc3s2)NC(=O)NC1c1ccc(F)cc1 (stereo not given) | – | – | – | – | – | · | ·
O=C(COc1cccc(F)c1)Nc1nc(-c2ccncc2)cs1 | · | · | · | – | · | · | ·
CCCOc1ccc2ccccc2c1/C=N/n1c(C)nnc1-n1nc(C)cc1C | – | – | – | 52 | – | 54 | 54
CCOC(=O)c1nn(-c2ccc(Br)cc2)cc1C(=O)c1cccc2ccccc12 | – | – | – | 62 | – | – | ·
CC(Oc1cc2oc(=O)c3c(c2cc1Cl)CCC3)C(=O)N1C[C@H]2C[C@@H](C1)c1cccc(=O)n1C2 (stereo not given in full) | – | – | – | – | – | · | ·
Cn1nnnc1Sc1ncnc2scc(-c3ccccc3Cl)c12 | · | · | – | 67.9 | · | 58.5 | –
N#C/C(=N\Nc1ccc(Cl)cc1)C(N)=S | 97 | – | – | 64 | – | 64 | 44
CCn1nc2cc(C(=O)NCCc3cccs3)ccc2c1OC | – | – | – | – | – | · | ·
O=c1cc(N2CCCCC2)c(-c2ccccc2)nn1Cc1c(Cl)cccc1Cl | 107 | – | 104 | 56 | – | – | ·
N#CC1=C(N)N2C(=C(C#N)C1c1ccc(Br)cc1)Nc1ccccc12 (stereo not given) | – | – | 114.1 | 96.4 | – | 95.3 | 53.0
NC(=O)c1ccc(=O)n(Cc2ccc(Cl)cc2Cl)c1 | – | – | – | – | – | · | ·
S=C(NCc1ccc2[nH]c3c(c2c1)CCCC3)Nc1ccccc1 | – | – | · | 70 | – | – | ·
O=C(Nc1ccc(CN2CCCCC2)cc1)Nc1ccc(Br)cc1Cl | – | – | · | 73.8 | – | 41.8 | 38.9
Cc1c(C#N)c(O)n(CCO)c(=O)c1N=Nc1ccc2c(c1)COC2=O | – | – | – | 91 | – | – | ·
CC(C)(C)C(=O)OCc1nc(-c2ccc(F)cc2)cs1 | – | – | – | – | – | · | ·
Cc1ccc(NC2CCCN(C(=O)Cc3nonc3C)C2)cc1C (stereo not given) | – | – | – | – | – | · | ·
CCCN1CCC(=NNc2ccc(S(N)(=O)=O)cc2[N+](=O)[O-])CC1 | – | – | – | – | – | · | ·
Cc1cc(SCC(=O)N/N=C/c2ccc(O)cc2O)nc2ccccc12 | – | ? | 133.0 | 74.4 | 69.0 | 73.2 | –
CN(C(=O)c1ccc(F)cc1)c1ccc(OCC(=O)Nc2ccccc2C(=O)O)cc1 | · | · | – | – | · | · | ·
COc1cc(OC)c2c(-c3ccccc3)cc(=O)oc2c1C(CCN1CCCC(C)C1)c1ccc2c(c1)OCO2 (stereo not given) | – | – | – | 73.8 | – | – | 77.2
COc1ccc(CC(=O)NNC(=O)c2cnccn2)cc1 | – | – | – | – | – | · | ·
Cn1nc(C(F)(F)F)c(/C=N/OC(=O)c2ccccc2)c1Sc1ccc(Cl)cc1 | – | – | – | 51 | – | – | ·
COC(=O)C1=C(C)N(CC2CC2)C(=NCc2cccc(C(F)(F)F)c2)N[C@H]1c1ccccc1 | · | · | – | 54 | · | – | ·
CCN(CC)C(=O)[C@H]1C[C@H](CC(=O)NCc2ccco2)C(=O)N2CCc3c([nH]c4cc(-c5ccco5)ccc34)[C@]12C | · | · | · | – | · | · | ·
O=C(Nc1nc2ccccc2n1CCOc1ccc(Cl)cc1)c1ccco1 | 90 | – | – | 67 | 57 | 50 | 72
Cc1cccc(-n2nc3c(c2NC(=O)c2ccc(Br)o2)CSC3)c1 | – | – | – | – | – | · | ·
CCS(=O)(=O)c1ccc(N=Nc2ccc(O)c3ncccc23)c(OC)c1 | – | 78 | · | 75 | – | 69 | –
